Assay results pooled from the literature.
Lines come from different studies, so protocols differ.
Target: Cyclin-dependent kinase 9 (CDK9, Homo sapiens, UniProt P50750)

Compound | effect on | method | concentration | remaining binding
C=CC(=O)N1CCC(C(=O)NCC(=O)N2CCN(c3nc(-c4cnc(N)nc4C(F)F)nc(N4CCOCC4)n3)CC2)CC1 | binding | competition with immobilised ligand | 1 µM | 98%
CS(=O)(=O)N1CCCC(NC(=O)[C@H](CCC2CCCCC2)NC(=O)c2ccc(CNc3ncnc4c3nnn4-c3ccccc3)cc2)C1 (some centres unmarked) | cell-free assay | competition with immobilised ligand | 0.1 µM | 87%
COc1cnc(Nc2cccc(S(N)(=O)=O)c2)nc1N1CCN(c2ccccc2)CC1 | binding | competition with immobilised ligand | 1 µM | 100%
O=C(c1ccc(Nc2ncc(Cl)c(-c3cc4ccccc4s3)n2)cc1)N1CCC(N2CCCC2)CC1 | binding | competition with immobilised ligand | 1 µM | 82%
COc1ncc2cc3ccccc3nc2c1C#N | cell-free assay | competition with immobilised ligand | 5 µM | 91%
Nc1c(C(=O)NCc2ccc(C(=O)NCCCC3CCCCC3)cc2)cnn1-c1ccccc1 | cell-free assay | competition with immobilised ligand | 0.1 µM | 100%
Nc1ncc2c(n1)-c1c([nH]c3ccc(C#CC4CC4)cc13)CCCC2 | binding | competition with immobilised ligand | 1 µM | 91%
C[C@@H]1CN(c2ccc3ncc(-c4ccc5[nH]nc(C6CC6)c5c4)n3n2)C[C@H](C)O1 | binding | competition with immobilised ligand | 50 nM | 79%
c1cnn2ncc(-c3ccnc(N4CCC45COC5)n3)c2c1 | binding |  | 1 µM | 93%
COc1ccc2c(c1)O[C@@H](c1ccc(OC)c(OC)c1)C[C@H]2NC(=O)C1(c2ccc3c(c2)OC(F)(F)O3)CC1 | cell-free assay | competition with immobilised ligand | 1 µM | 89%
N[C@@H]1CCN(c2nccc(-c3cnn4ncccc34)n2)C1 | binding |  | 1 µM | 100%
COc1ccc2c(O[C@@H]3C[C@H]4C(=O)N[C@]5(C(=O)O)CC5/C=C\CCCCC[C@H](NC(=O)OC5CCCC5)C(=O)N4C3)cc(-c3csc(NC(=O)C(C)C)n3)nc2c1C (some centres unmarked) | cell-free assay | competition with immobilised ligand | 1 µM | 83%
COc1ccnn2ncc(-c3ccnc(N(C)C)n3)c12 | binding |  | 1 µM | 100%
CCOCCn1cc(C(=O)Nc2ccc(-n3nc(-c4cccnc4)cc3C(F)(F)F)cn2)ccc1=O | cell-free assay | competition with immobilised ligand | 1 µM | 97%
CN(C)c1nccc(-c2cnn3ncccc23)n1 | binding |  | 1 µM | 100%
CN(c1ccnc(CNc2nc(Nc3ccc4c(c3)CC(=O)N4)ncc2C(F)(F)F)n1)S(C)(=O)=O | cell-free assay | competition with immobilised ligand | 1 µM | 84%
O=C(c1ccc(Nc2nccc(-c3cc4ccccc4s3)n2)cc1)N1CCC(N2CCCC2)CC1 | binding | competition with immobilised ligand | 1 µM | 85%
CCC(=O)N[C@H]1CC[C@@H](C(=O)N(C)c2ccc(-c3nc4ccccc4o3)cc2)C1 | cell-free assay | competition with immobilised ligand | 1 µM | 95%
CCN1CCN(Cc2ccc(C(=O)Nc3ccc(C)c(Oc4ccc5c(c4)CC(=O)N5)c3)cc2C(F)(F)F)CC1 | binding | competition with immobilised ligand | 1 µM | 100%
CNC(=O)[C@@H]1CC[C@@H](n2c(-c3ccc4cnccc4c3)nc3ccc(C(=O)NCc4cccc(C(N)=O)c4)cc32)C1 | binding | competition with immobilised ligand | 1 µM | 100%
O=C(Nc1c[nH]nc1C(=O)NC1CCNCC1)c1cc(F)cc(F)c1 | binding | competition with immobilised ligand | 1 µM | 72%
CN(c1nccc(-c2cnn3ncccc23)n1)C1CC1 | binding |  | 1 µM | 100%
O=C(NCCCN1CCOCC1)c1ccc(Nc2ncc(Cl)c(-c3ccc(Cl)s3)n2)cc1 | binding | competition with immobilised ligand | 1 µM | 56%
